Assay results collected from several papers.
Lines come from different studies, so protocols differ.
Target: Mitogen-activated protein kinase kinase kinase 2 (MAP3K2, Homo sapiens, UniProt Q9Y2U5)
Residues used in one study (Q9Y2U5 1-619): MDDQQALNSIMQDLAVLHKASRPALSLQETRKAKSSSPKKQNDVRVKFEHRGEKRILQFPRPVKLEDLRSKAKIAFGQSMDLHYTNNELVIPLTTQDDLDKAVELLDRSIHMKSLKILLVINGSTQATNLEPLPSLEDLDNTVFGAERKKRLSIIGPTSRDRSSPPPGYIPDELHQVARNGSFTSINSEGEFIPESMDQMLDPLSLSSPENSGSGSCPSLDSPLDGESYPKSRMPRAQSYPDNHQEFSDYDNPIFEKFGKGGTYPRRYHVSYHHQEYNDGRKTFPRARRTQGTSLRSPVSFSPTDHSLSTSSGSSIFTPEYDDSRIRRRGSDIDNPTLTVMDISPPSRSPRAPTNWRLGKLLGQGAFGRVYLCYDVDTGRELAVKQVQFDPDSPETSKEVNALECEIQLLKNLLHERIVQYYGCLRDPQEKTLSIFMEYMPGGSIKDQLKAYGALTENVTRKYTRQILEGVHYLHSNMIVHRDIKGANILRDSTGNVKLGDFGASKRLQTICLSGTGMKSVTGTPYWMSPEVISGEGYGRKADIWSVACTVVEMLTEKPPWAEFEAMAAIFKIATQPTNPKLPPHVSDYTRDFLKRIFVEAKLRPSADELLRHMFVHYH

SMILES	test	setting	remaining binding
CN(C)CC#Cc1ccc(OCCCc2sc(N3CCc4cccc(C(=O)Nc5nc6ccccc6s5)c4C3)nc2C(=O)O)c(F)c1	cell-free assay, competition with immobilised ligand	1 µM	75%
CN(C)c1ncc(F)c(-c2cnn3ncccc23)n1	binding	1 µM	81%
O=C(Nc1c[nH]nc1C(=O)NC1CCNCC1)c1cc(F)cc(F)c1	binding, competition with immobilised ligand	1 µM	94%
CCN1CCN(Cc2ccc(C(=O)Nc3ccc(C)c(Oc4ccc5c(c4)CC(=O)N5)c3)cc2C(F)(F)F)CC1	binding, competition with immobilised ligand	1 µM	100%
O=C(Nc1ccc(Oc2ccc(F)cc2)cc1)N1CCc2ncccc2[C@H]1c1ccc(F)cc1	cell-free assay, competition with immobilised ligand	1 µM	89%
C[C@@H](c1ccc(-n2cnc3c(N)ncnc32)cc1)N1CCc2nn(C)c(Cc3ccccc3)c2C1=O	binding, competition with immobilised ligand	0.1 µM	57%
C[C@@H]1CN(c2cc(-c3nn(C)c4ccc(OC5(C)CC5)cc34)ncn2)C[C@H](C)O1	cell-free assay, competition with immobilised ligand	1 µM	83%
O=C(NCCCN1CCOCC1)c1ccc(Nc2ncc(Cl)c(-c3ccc(Cl)s3)n2)cc1	binding, competition with immobilised ligand	1 µM	2.3%
C[C@H]1CCN(c2nccc(-c3cnn4ncccc34)n2)C1	binding	1 µM	81%
O=C(Nc1cccnn1)N1CCC(=Cc2cccc(Oc3ccc(C(F)(F)F)cn3)c2)CC1	cell-free assay, competition with immobilised ligand	1 µM	100%
N[C@H]1CCN(c2nccc(-c3cnn4ncccc34)n2)C1	binding	1 µM	100%
CNC(=O)[C@@H]1CC[C@@H](n2c(-c3ccc4cnccc4c3)nc3ccc(C(=O)NCc4cccc(C(N)=O)c4)cc32)C1	binding, competition with immobilised ligand	1 µM	86%
O=C(NCCCN1CCOCC1)c1ccc(Nc2nccc(-c3cc4ccccc4s3)n2)cc1	binding, competition with immobilised ligand	1 µM	24%
CN(C)c1nccc(-c2cnc3ncccn23)n1	binding	1 µM	73%
Cc1nc(N2CC[C@@H](O)C2)ncc1-c1cc(C(F)(F)F)cc2[nH]ncc12	binding, competition with immobilised ligand	1 µM	60%
CC1CCCN1c1nccc(-c2cnn3ncccc23)n1 (stereo not drawn)	binding	1 µM	98%
FC(F)(F)Oc1cccc(-c2cnc3ccc(-c4ccncc4)nn23)c1	cell-free assay, competition with immobilised ligand	5 µM	79%
O=C(Nc1cccnn1)N1CC(C/C=C/c2cncc(Oc3ccc(C(F)(F)F)cn3)n2)C1	cell-free assay, competition with immobilised ligand	1 µM	79%
c1cncc(-c2cccc(Nc3nccc(NC4CCCCC4)n3)c2)c1	binding, competition with immobilised ligand	10 µM	48%
CN(C)c1nccc(-c2cnn3ncccc23)n1	binding	1 µM	78%
O=C(c1ccc(Nc2ncc(Cl)c(-c3ccc(Cl)s3)n2)cc1)N1CCC(N2CCCC2)CC1	binding, competition with immobilised ligand	1 µM	4.9%
